Assay results: ChEMBL document CHEMBL1132701, “Orally active isoxazoline glycoprotein IIb/IIIa antagonists with extended duration of action” (J Med Chem, 1999)

Columns and labels:
[1] = system: Canis familiaris; assay: Inhibition of ex vivo platelet aggregation in dogs after 24 hr of administration of iv bolus dose of 0.025 mg/kg; assay type: functional; conditions: Canis lupus familiaris
Summary of the method: (§1)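 Dogs received an iv bolus, mostly 0.025 mg/kg, with some tested at 0.05 mg/kg. Blood was sampled at 1, 5 and 24 h postdose. Ex vivo platelet aggregation was stimulated with ADP (100 μM) and reported as % inhibition; n = 2.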

[2] = species on record: Canis familiaris; assay: The compound was tested for their ability to inhibit ADP-stimulated platelet aggregation in dog platelet rich plasma; assay type: functional; conditions: Canis lupus familiaris
[3] = biological target: Integrin alpha-IIb/beta-3 (Canis familiaris); assay: Dissociation constant for unactivated Fibrinogen Receptor
[4] = species on record: Homo sapiens; assay: The compound was tested for their ability to inhibit ADP-stimulated platelet aggregation in human platelet rich plasma; assay type: functional
Summary of the method: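 IC50 for inhibition of ADP-induced aggregation in human platelet-rich plasma, determined in three donors.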

[5] = biological target: Integrin alpha-IIb/beta-3 (Canis familiaris); assay: Dissociation constant for activated Fibrinogen Receptor
[6] = system: Canis familiaris; assay: Compounds having IC50 values less than 100 nM in the PRP assay were assessed for their ability to inhibit ex vivo platelet aggregation in dogs after 5 hr of administration of iv bolus dose of 0.025 mg/kg; assay type: functional; conditions: Canis lupus familiaris; summary of the method: as §1
[7] = system: Canis familiaris; assay: Inhibition of ex vivo platelet aggregation in dogs after 24 hr of administration of oral dose of 0.1 mg/kg; conditions: Canis lupus familiaris
[8] = system: Canis familiaris; assay: Inhibition of ex vivo platelet aggregation in dogs after 2 hr of administration of oral dose of 0.1 mg/kg; conditions: Canis lupus familiaris
[9] = system: Canis familiaris; assay: Inhibition of ex vivo platelet aggregation in dogs after 6 hr of administration of oral dose of 0.1 mg/kg; conditions: Canis lupus familiaris

Row | Compound | IC50 [4] | other results
1 | Cc1cccc(S(=O)(=O)N[C@@H](CNC(=O)C[C@@H]2CC(c3ccc(C(=N)N)cc3)=NO2)C(=O)O)c1 |  | inhibition in vivo at 0.025 mg/kg [1]: 16%
2 | Cc1noc(C)c1S(=O)(=O)N[C@H](CNC(=O)C[C@@H]1CC(c2ccc(C(=N)N)cc2)=NO1)C(=O)O | 0.12 µM | IC50 [2]: 0.17 µM; Kd [3]: 0.253 µM; Kd [5]: 0.186 µM
3 | Cc1cccc(S(=O)(=O)N[C@@H](CNC(=O)Cc2cc(-c3ccc(C(=N)N)cc3)no2)C(=O)O)c1 | 0.069 µM | 
4 | CCCCS(=O)(=O)N[C@@H](CNC(=O)CC1CC(c2ccc(C(=N)N)cc2)=NO1)C(=O)O (some centres not stated) | 0.042 µM | 
5 | Cc1cccc(S(=O)(=O)N(C)[C@@H](CNC(=O)C[C@H]2CC(c3ccc(C(=N)N)cc3)=NO2)C(=O)O)c1 | 0.095 µM | 
6 | N=C(N)c1ccc(C2=NOC(CC(=O)NC[C@H](NS(=O)(=O)c3ccccc3-c3ccccc3)C(=O)O)C2)cc1 (some centres not stated) | 0.08 µM | inhibition in vivo at 0.025 mg/kg [1]: 65%
7 | N=C(N)c1ccc(C2=NOC(CC(=O)NC[C@H](NS(=O)(=O)c3cccc4ccccc34)C(=O)O)C2)cc1 (some centres not stated) | 0.055 µM | 
8 | N=C(N)c1ccc(C2=NOC(CC(=O)NC[C@H](NS(=O)(=O)c3ccccc3C(F)(F)F)C(=O)O)C2)cc1 (some centres not stated) |  | inhibition in vivo at 0.025 mg/kg [1]: 45%
9 | Cc1nc(C)c(S(=O)(=O)N[C@@H](CNC(=O)CC2CC(c3ccc(C(=N)N)cc3)=NO2)C(=O)O)s1 (some centres not stated) | 0.036 µM | inhibition in vivo at 0.025 mg/kg [1]: 8%; inhibition in vivo at 0.025 mg/kg [6]: 54%
10 | Cc1noc(C)c1S(=O)(=O)N[C@@H](CNC(=O)CC1CC(c2ccc(C(=N)N)cc2)=NO1)C(=O)O (some centres not stated) | 0.034 µM | inhibition in vivo at 0.025 mg/kg [1]: 33%
11 | CN(Cc1ccccc1)S(=O)(=O)N[C@@H](CNC(=O)CC1CC(c2ccc(C(=N)N)cc2)=NO1)C(=O)O (some centres not stated) | 0.086 µM | 
12 | Cc1ccc(S(=O)(=O)N[C@@H](CNC(=O)CC2CC(c3ccc(C(=N)N)cc3)=NO2)C(=O)O)o1 (some centres not stated) | 0.16 µM | 
13 | N=C(N)c1ccc(C2=NOC(CC(=O)NC[C@H](NS(=O)(=O)c3cnn(-c4ccccc4)c3)C(=O)O)C2)cc1 (some centres not stated) | 0.072 µM | 
14 | Cc1ccccc1S(=O)(=O)N[C@@H](CNC(=O)CC1CC(c2ccc(C(=N)N)cc2)=NO1)C(=O)O (some centres not stated) | 0.041 µM | inhibition in vivo at 0.025 mg/kg [1]: 99%; inhibition in vivo at 0.025 mg/kg [6]: 97%
15 | Cc1noc(C)c1S(=O)(=O)N[C@H](CNC(=O)C[C@H]1CC(c2ccc(C(=N)N)cc2)=NO1)C(=O)O | 0.023 µM | IC50 [2]: 0.025 µM; Kd [3]: 0.0241 µM; Kd [5]: 0.0059 µM

Continued, in another order:

Row | IC50 [4] | Compound | other results
16 | 0.14 µM | N=C(N)c1ccc(C2=NOC(CC(=O)NC[C@H](NS(=O)(=O)c3ccc4ccccc4c3)C(=O)O)C2)cc1 (some centres not stated) | 
17 | 0.17 µM | N=C(N)c1ccc(C2=NOC(CC(=O)NC[C@H](NS(=O)(=O)c3ccc(C(F)(F)F)cc3)C(=O)O)C2)cc1 (some centres not stated) | 
18 | 0.024 µM | N=C(N)c1ccc(C2=NOC(CC(=O)NC[C@H](NS(=O)(=O)c3cccs3)C(=O)O)C2)cc1 (some centres not stated) | 
19 | 0.13 µM | CCCc1ccc(S(=O)(=O)N[C@@H](CNC(=O)CC2CC(c3ccc(C(=N)N)cc3)=NO2)C(=O)O)cc1 (some centres not stated) | 
20 | 0.036 µM | N=C(N)c1ccc(C2=NO[C@@H](CC(=O)NC[C@H](NS(=O)(=O)c3ccccc3Br)C(=O)O)C2)cc1 | inhibition in vivo at 0.1 mg/kg [7]: 40%; inhibition in vivo at 0.1 mg/kg [8]: 29%; inhibition in vivo at 0.1 mg/kg [9]: 73%
21 | 0.19 µM | N=C(N)c1ccc(C2=NO[C@@H](CC(=O)NC[C@H](NS(=O)(=O)c3ccccc3)C(=O)O)C2)cc1 | 
22 | 0.051 µM | N=C(N)c1ccc(C2=NOC(CC(=O)NC[C@H](NS(=O)(=O)c3ccc(Br)cc3)C(=O)O)C2)cc1 (some centres not stated) | 
